The results in this text go back to article PMC8566757 (Food Chemistry: X, 2021).

Experiment [1] deals with T1, xanthine oxidase (Bos taurus, UniProt P80457). The experiment is described as follows: Uric acid formation catalyzed by XO. It is filed as biochemical. In outline: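 Xanthine oxidase (Grade IV) was run in 40 mM sodium carbonate with 0.1 mM EDTA, pH 10.0, at 25 °C. Xanthine was 0–200 µM, and test compound came from a 10 mM DMSO stock. Start with 0.04 unit XO and record uric acid at 293 nm for 60 s. Rate came from the linear rise, against a DMSO control. IC50 was taken at 200 µM xanthine. Mode and kinetic parameters were fitted from ≥3 separate runs.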
T1 sequence (P80457 whole entry): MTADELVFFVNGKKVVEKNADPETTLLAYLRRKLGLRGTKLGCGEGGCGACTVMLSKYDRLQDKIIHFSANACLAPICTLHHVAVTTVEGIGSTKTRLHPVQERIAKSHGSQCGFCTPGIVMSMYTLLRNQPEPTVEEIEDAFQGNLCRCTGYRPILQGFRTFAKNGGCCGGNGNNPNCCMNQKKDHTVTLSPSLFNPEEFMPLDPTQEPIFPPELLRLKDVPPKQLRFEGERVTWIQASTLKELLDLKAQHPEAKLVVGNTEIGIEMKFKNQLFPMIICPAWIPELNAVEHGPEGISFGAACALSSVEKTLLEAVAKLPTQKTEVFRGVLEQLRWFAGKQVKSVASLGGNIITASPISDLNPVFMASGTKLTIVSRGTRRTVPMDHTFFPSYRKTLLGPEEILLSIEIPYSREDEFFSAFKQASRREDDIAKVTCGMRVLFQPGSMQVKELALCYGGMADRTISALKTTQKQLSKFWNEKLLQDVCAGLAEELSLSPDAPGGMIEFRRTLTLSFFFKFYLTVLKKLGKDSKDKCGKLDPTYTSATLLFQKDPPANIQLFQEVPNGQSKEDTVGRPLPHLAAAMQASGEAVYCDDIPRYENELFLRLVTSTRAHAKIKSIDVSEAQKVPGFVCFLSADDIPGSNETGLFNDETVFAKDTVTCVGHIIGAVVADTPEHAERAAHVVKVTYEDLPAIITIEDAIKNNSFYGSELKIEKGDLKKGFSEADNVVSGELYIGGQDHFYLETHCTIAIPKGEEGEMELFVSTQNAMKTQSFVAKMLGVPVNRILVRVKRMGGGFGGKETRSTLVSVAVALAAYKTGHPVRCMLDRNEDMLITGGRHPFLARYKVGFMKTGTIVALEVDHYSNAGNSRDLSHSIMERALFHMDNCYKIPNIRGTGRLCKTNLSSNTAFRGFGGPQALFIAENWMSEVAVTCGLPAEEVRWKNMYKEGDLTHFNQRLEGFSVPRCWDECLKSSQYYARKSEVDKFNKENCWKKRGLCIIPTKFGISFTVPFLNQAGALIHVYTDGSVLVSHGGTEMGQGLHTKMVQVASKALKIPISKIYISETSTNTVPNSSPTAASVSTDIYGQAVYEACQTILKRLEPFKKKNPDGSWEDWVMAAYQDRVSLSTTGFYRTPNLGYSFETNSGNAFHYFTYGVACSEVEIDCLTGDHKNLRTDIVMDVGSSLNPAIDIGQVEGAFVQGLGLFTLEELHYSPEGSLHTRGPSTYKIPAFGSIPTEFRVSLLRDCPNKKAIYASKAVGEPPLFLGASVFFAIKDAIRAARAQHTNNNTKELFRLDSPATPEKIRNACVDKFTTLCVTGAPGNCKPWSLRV

Experiment [2] concerns the target T1, xanthine oxidase. The experiment is described as follows: O2- generation catalyzed by XO. It is filed as biochemical.
The nature of experiment [3]: Scavenging of DPPH radicals and initial scavenging rate. The conditions noted are these: for DPPH activity: 20 min, 25 °C, pH 5.5. In short, it runs like this:
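DPPH (3 mM ethanolic stock) was mixed with 100 mM acetate buffer (pH 5.5) and ethanol. Test compound (10 mM DMSO stock) was added, with DMSO as control, and kept at 25 °C for 20 min. Absorbance was read at 517 nm (ε = 8.32 X 103). The initial rate came from the absorbance drop just after compound addition. Runs were done ≥3 times.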

Broadly, the IC50 is the midpoint of a concentration-inhibition curve. The low end stands for higher potency, the high end for lower potency. As a reminder, the Ki is a measure of affinity in units of concentration, obtained from inhibition or displacement. Read a high Ki as lower affinity.

As to `Oc1cc(O)cc(/C=C/c2ccc(O)c(O)c2)c1` [Piceatannol (6), Piceatannol], in experiment [1], the IC50 came to 15 ± 5 µM and the Ki worked out at 6.7 ± 1.6 µM. In experiment [2], this compound returned an IC50 of 4.5 ± 0.4 µM and an inhibition constant (Ki) of 2.2 ± 0.1 µM. For the same compound, in experiment [2] (mixed type kinetics, xanthine 0 – 200 µM, pH 10.0), the “K’i, inhibition of O2- generation using xanthine oxidase” value is 21.1 ± 1.0 µM. Also, the “Inhibition kinetics (mode) of O2- generation” value in experiment [2] (xanthine 0 – 200 µM) is “mixed type”. Further, the DPPH activity in experiment [3] is listed as 2.45 ± 0.13 DPPH molecules / a molecule of stilbene compound. Also, the “Initial rate of DPPH scavenging” value in experiment [3] (after the addition of sample solution) was found to be 3.75 µmol/L/s.

As for `COc1cc(/C=C/c2ccc(O)cc2)cc(OC)c1` [Pterostilbene (5), Pterostilbene], the IC50 in experiment [1] was above 50 µM; in experiment [2], 124 ± 16 µM. This compound came in with a Ki in experiment [2] of 43 ± 5 µM. In addition, the DPPH activity in experiment [3] is given as 0.74 ± 0.10 DPPH molecules / a molecule of stilbene compound.

`Oc1ccc(/C=C/c2cc(O)cc(O)c2)cc1` [Resveratrol (1), Resveratrol]: the results for the IC50 in experiment [1] and in experiment [2] were 34 ± 4 µM and 21 ± 3 µM, respectively. The Ki was determined as 7.7 ± 0.7 µM in experiment [1] and 7.1 ± 1 µM in experiment [2]. In addition, in experiment [1] (versus xanthine), the “Inhibition kinetics (mode) of uric acid formation” value is on record as “competitive inhibition”. For the same compound, the DPPH activity in experiment [3] is 0.72 ± 0.27 DPPH molecules / a molecule of stilbene compound.

The compound `OC[C@H]1O[C@@H](Oc2cc(O)cc(/C=C/c3ccc(O)cc3)c2)[C@H](O)[C@@H](O)[C@@H]1O` [Resveratrol-3-glucoside (2), Resveratrol-3-glucoside] had an IC50 in experiment [1] above 50 µM. Moreover, in experiment [2], the IC50 was 49 ± 1 µM and affinity was put at a Ki of 19 ± 2 µM. Besides, the DPPH activity in experiment [3] is listed as 0.59 ± 0.15 DPPH molecules / a molecule of stilbene compound.
